The text below walks through data of ChEMBL document CHEMBL1152464, “Toluidine blue-mediated photodynamic effects on staphylococcal biofilms” (2008).

Experiment [1] concerns Staphylococcus epidermidis. The experiment in a line: Phototoxicity against Staphylococcus epidermidis 1457 grown as biofilms assessed as decrease in survival incubated at 40 uM followed by irradiation with 1 to 200 J/cm2 laser light. It is filed as functional, organism-based. The method, boiled down:
(§1)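 Biofilms were grown 16 h at 37°C in TSB + 0.25% glucose, with plasma-coated wells for S. aureus. They were then incubated with TBO (10–80 μM tested) in the dark for 30 min at 37°C and irradiated with a 640 nm diode laser, 1-cm spot, 42 mW/cm², at varied light doses. Cells were scraped, sonicated, serially diluted, and plated. Surviving fraction is CFU (TBO + light)/CFU (TBO alone). Duplicate biofilms, three experiments.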

Experiment [2] has as its system Staphylococcus aureus. The experiment can be described thus: Phototoxicity against Staphylococcus aureus isolate LP grown as biofilms assessed as decrease in survival incubated at 40 uM followed by irradiation with 1 to 200J/cm2 laser light. It is filed as functional, organism-based. In a few lines: as §1
For experiment [3], the system named is Staphylococcus aureus. The experiment in a line: Antimicrobial activity against Staphylococcus aureus isolate LP grown as biofilms at 40 uM incubated in dark for 30 mins. It is filed as functional, organism-based. In a few lines: (§2)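 Biofilms grown 16 h at 37°C in polystyrene wells from overnight TSB cultures diluted in TSB + 0.25% glucose (S. epidermidis 1:200, S. aureus 1:50, S. aureus wells precoated with 20% human plasma). TBO in PBS added, kept dark 30 min at 37°C, no light. Biofilms scraped, sonicated, vortexed, and plated on TSB agar. CFU counted after 24 h at 37°C in the dark and compared with PBS-only controls.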

Experiment [4] deals with Staphylococcus aureus. The experiment in a line: Phototoxicity against Staphylococcus aureus isolate LP grown as biofilms assessed as dead cells incubated at 40 uM for 30 mins followed by irradiation with 100 J/cm'2 laser light using SYTO9 staining by confocal laser scanning microscopy. It is filed as functional, organism-based. In a few lines: (§3)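 Biofilms were grown 16 h at 37°C on glass coverslips, plasma-coated for S. aureus, and treated with 40 μM TBO for 30 min in the dark, then left dark or irradiated at 640 nm to 100 or 200 J/cm². They were stained with SYTO9/propidium iodide (1 μl of each stock per 3 ml PBS) for 15 min at 22°C in the dark and imaged by confocal microscopy. Red = membrane-damaged/dead, green = viable.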

In experiment [5] the test system is Staphylococcus epidermidis. The experiment can be described thus: Phototoxicity against Staphylococcus epidermidis 1457 grown as biofilms assessed as dead cells incubated at 40 uM for 30 mins followed by irradiation with 200 J/cm'2 laser light using propidium iodide staining by confocal laser scanning microscopy. The class given is functional, organism-based. The method, boiled down:
as §3

For experiment [6], the system named is Staphylococcus aureus. The experiment can be described thus: Phototoxicity against Staphylococcus aureus isolate LP grown as biofilms incubated at > 40 uM followed by irradiation with 1 to 200 J/cm2 laser light. The class given is functional, organism-based. The method, boiled down: as §1
In experiment [7] the test system is Staphylococcus epidermidis. The experiment in a line: Phototoxicity against Staphylococcus epidermidis 1457 grown as biofilms assessed as dead cells incubated at 40 uM for 30 mins followed by irradiation with 100 J/cm'2 laser light using SYTO9 staining by confocal laser scanning microscopy. The class given is functional, organism-based. The method, boiled down: as §3

Experiment [8] concerns Staphylococcus epidermidis. The experiment in a line: Antimicrobial activity against Staphylococcus epidermidis 1457 grown as biofilms at 40 uM incubated in dark for 30 mins. The class given is functional, organism-based. In a few lines: as §2
The test system of experiment [9] is Staphylococcus aureus. The experiment in a line: Phototoxicity against Staphylococcus aureus isolate LP grown as biofilms assessed as reduction in adherent bacterial count incubated at 40 uM for 30 mins followed by irradiation with 100 J/cm'2 laser light by scanning electron microscopy in presence of TEDTA pretreated for 1 hr. The class given is functional, organism-based. In a few lines:
(§4)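 Thermanox coverslip biofilms (plasma-precoated for S. aureus) were pretreated with 20 mM TEDTA for 1 h, given 40 μM TBO for 30 min in the dark, and irradiated at 100 J/cm². They were then fixed in glutaraldehyde/cacodylate, dehydrated in graded ethanol, critical-point dried, gold-coated, and imaged by SEM at ×1,000.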

Experiment [10] deals with Staphylococcus epidermidis. The experiment in a line: Phototoxicity against Staphylococcus epidermidis 1457 grown as biofilms incubated at > 40 uM followed by irradiation with 1 to 200 J/cm2 laser light. The class given is functional, organism-based. In a few lines: as §1
Experiment [11] concerns Staphylococcus aureus. The experiment can be described thus: Phototoxicity against Staphylococcus aureus isolate LP grown as biofilms assessed as dead cells incubated at 40 uM for 30 mins followed by irradiation with 200 J/cm'2 laser light using propidium iodide staining by confocal laser scanning microscopy. The class given is functional, organism-based. In a few lines: as §3

Experiment [12] has as its system Staphylococcus aureus. The experiment in a line: Phototoxicity against Staphylococcus aureus isolate LP grown as biofilms assessed as reduction in adherent bacterial count incubated at 40 uM for 30 mins followed by irradiation with 100 J/cm'2 laser light by scanning electron microscopy. The class given is functional, organism-based. The method, boiled down:
(§5)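 Biofilms were grown on Thermanox coverslips in TSB, precoated with 20% human plasma for S. aureus, and incubated with 40 μM TBO for 30 min in the dark, either unirradiated or irradiated at 100 J/cm². They were washed, fixed in 2.5% glutaraldehyde/0.1 M cacodylate pH 7.2 for 1 h at 4°C, ethanol-dehydrated, critical-point dried, and gold-coated. SEM was at ×1,000.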

For experiment [13], the system named is Staphylococcus epidermidis. The experiment can be described thus: Phototoxicity against Staphylococcus epidermidis 1457 grown as biofilms assessed as log reduction in survival fraction incubated at 40 uM for 30 mins followed by irradiation with 100 J/cm'2 laser light in presence of TEDTA pretreated for 1 hr. The class given is functional. The method, boiled down: (§6)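 Biofilms were pretreated with 20 mM TEDTA in PBS for 1 h. They were then given 40 μM TBO, 30 min in the dark at 37°C, and 640 nm laser at 42 mW/cm² to 100 J/cm². Colony counts were made after scraping, sonication, and plating. Controls: TEDTA+TBO without light, TEDTA alone, and untreated. Survival was compared with TBO + light without TEDTA using an unpaired two-sided t test.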

The subject of experiment [14] is Staphylococcus aureus. The experiment in a line: Phototoxicity against Staphylococcus aureus isolate LP grown as biofilms assessed as dead cells incubated at 40 uM for 30 mins in dark using SYTO9 staining by confocal laser scanning microscopy in presence of TEDTA pretreated for 1 hr. It is filed as functional, organism-based. The method, boiled down: (§7)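 Coverslip biofilms (plasma-coated for S. aureus) were pretreated with 20 mM TEDTA for 1 h and exposed to 40 μM TBO for 30 min in the dark. They were stained with SYTO9 plus propidium iodide for 15 min at 22°C in the dark and examined by confocal laser scanning microscopy for red (dead) versus green (viable) cells.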

For experiment [15], the system named is Staphylococcus aureus. The experiment can be described thus: Increase in phototoxicity against Staphylococcus aureus isolate LP grown as biofilms incubated at 40 uM for 30 mins followed by irradiation with 100 J/cm'2 laser light in presence of TEDTA pretreated for 1 hr. The class given is functional, organism-based. In a few lines:
as §6

Experiment [16] in a line: Ratio of phototoxicity against Staphylococcus aureus isolate LP grown as biofilms to phototoxicity against Staphylococcus epidermidis 1457. The class given is functional. The method, boiled down: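 Cell survival for each species was derived as CFU (TBO + light)/CFU (TBO alone) after biofilms were incubated with 40 μM TBO for 30 min in the dark and irradiated with a 640 nm diode laser at 42 mW/cm², compared at 25 J/cm². Unpaired two-sided t test.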

Experiment [17] concerns Staphylococcus aureus. The experiment can be described thus: Phototoxicity against Staphylococcus aureus isolate LP grown as biofilms assessed as dead cells incubated at 40 uM for 30 mins in dark using SYTO9 staining by confocal laser scanning microscopy. The class given is functional, organism-based. In a few lines:
as §3

Experiment [18] concerns Staphylococcus epidermidis. The experiment can be described thus: Phototoxicity against Staphylococcus epidermidis 1457 grown as biofilms assessed as dead cells incubated at 40 uM for 30 mins in dark using SYTO9 staining by confocal laser scanning microscopy in presence of TEDTA pretreated for 1 hr. It is filed as functional, organism-based. In a few lines:
as §7

Experiment [19] has as its system Staphylococcus aureus. The experiment in a line: Phototoxicity against Staphylococcus aureus isolate LP grown as biofilms assessed as appearance of large cellular aggregates surrounded by extracellular matrix incubated at 40 uM for 30 mins in dark by scanning electron microscopy. It is filed as functional, organism-based. The method, boiled down: as §5
For experiment [20], the system named is Staphylococcus epidermidis. The experiment in a line: Phototoxicity against Staphylococcus epidermidis 1457 grown as biofilms assessed as appearance of large cellular aggregates surrounded by extracellular matrix incubated at 40 uM for 30 mins in dark by scanning electron microscopy. The class given is functional, organism-based. In a few lines: as §5
Experiment [21] deals with Staphylococcus epidermidis. The experiment can be described thus: Phototoxicity against Staphylococcus epidermidis 1457 grown as biofilms assessed as dead cells incubated at 40 uM for 30 mins in dark using SYTO9 staining by confocal laser scanning microscopy. The class given is functional, organism-based. In a few lines:
as §3

In experiment [22] the test system is Staphylococcus epidermidis. The experiment in a line: Phototoxicity against Staphylococcus epidermidis 1457 grown as biofilms assessed as reduction in adherent bacterial count incubated at 40 uM for 30 mins followed by irradiation with 100 J/cm'2 laser light by scanning electron microscopy in presence of TEDTA pretreated for 1 hr. The class given is functional, organism-based. In a few lines: as §4

For experiment [23], the system named is Staphylococcus epidermidis. The experiment can be described thus: Phototoxicity against Staphylococcus epidermidis 1457 grown as biofilms assessed as reduction in adherent bacterial count incubated at 40 uM for 30 mins followed by irradiation with 100 J/cm'2 laser light by scanning electron microscopy. The class given is functional, organism-based. The method, boiled down: as §5

The source made the active and inactive calls. No cut-off for these calls is given here.

Regarding `Cc1cc2nc3ccc(N(C)C)cc3[s+]c2cc1N.[Cl-]` [TOLONIUM CHLORIDE], the result (in [1]; in the experiment with Staphylococcus aureus [2]; in [5]; in the experiment with Staphylococcus aureus [6]; with Staphylococcus aureus [9]; in experiment [10]) was Active. Also, the result (with Staphylococcus aureus [11]; in the experiment with Staphylococcus aureus [12]; in the experiment with Staphylococcus aureus [14]; in [18]; with Staphylococcus aureus [19]; in experiment [20]) was Active. In addition, the result in [22] and in [23] was Active. In addition, the outcome (in the experiment on Staphylococcus aureus [3]; in the experiment on Staphylococcus aureus [4]; in [7]; in [8]; in the experiment with Staphylococcus aureus [15]; with Staphylococcus aureus [17]) was inactive. The outcome in [21] was inactive. Also, the Activity in [13] was found to be 1. The Ratio in experiment [16] worked out at 10.
